Data on eight compounds can be found in ChEMBL document CHEMBL3272339, “Catechol O-methyltransferase. 7. Affinity labeling with the oxidation products of 6-aminodopamine” (J Med Chem, 1976).

Data set [1] is described as follows: Chemical stability of the compound assessed as polymerization under aerobic condition by spectrophotometric analysis. It is filed as physicochemical.
Data set [2] addresses T1, Catechol O-methyltransferase (Rattus norvegicus) (UniProt P22734).
T1 sequence (whole entry): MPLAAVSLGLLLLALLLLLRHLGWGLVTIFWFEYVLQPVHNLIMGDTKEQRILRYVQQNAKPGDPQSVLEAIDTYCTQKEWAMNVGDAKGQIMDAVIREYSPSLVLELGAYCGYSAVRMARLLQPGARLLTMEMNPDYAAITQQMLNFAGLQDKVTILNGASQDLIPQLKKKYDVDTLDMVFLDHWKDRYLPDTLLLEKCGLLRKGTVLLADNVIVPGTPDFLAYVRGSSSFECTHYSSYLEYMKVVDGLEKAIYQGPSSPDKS
Kind of data set: Inhibition of Sprague-Dawley rat liver COMT under aerobic condition at 37 degC in presence of antioxidant sodium metabisulfite.

The target of data set [3] is T1, Catechol O-methyltransferase (Rattus norvegicus). Kind of data set: Inhibition of Sprague-Dawley rat liver COMT at 0.25 to 1.25 mM preincubated for > 50 mins at 37 degC. The gist of the method: (§1)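 COMT came from male Sprague–Dawley rat liver (180–200 g), purified about 50-fold through the calcium phosphate stage. Inhibitor (fresh aqueous stock under N₂) was preincubated with enzyme, MgCl₂ and phosphate buffer pH 7.60 at 37°. Timed aliquots were assayed for 5 min at 37° with ¹⁴C-SAM and 3,4-dihydroxybenzoate or DHA, stopped with HCl, and products extracted and counted. Residual activity was taken against unpreincubated controls, in duplicate.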

For data set [4] the target is unchanged. Description: Inhibition of Sprague-Dawley rat liver COMT under anaerobic condition at 37 degC.
Data set [5] in a line: Chemical stability of the compound in seal ampules containing water under nitrogenous condition at 5 umol/ml measured up to 4 hrs. To be noted: buffer, 5000 µM. It counts as physicochemical. The gist of the method:
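Stock prepared fresh for each experiment at 5 μmol/ml in water in sealed ampules under nitrogen; aliquots withdrawn as needed and checked for signs of oxidation over up to 4 hr.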

Data set [6] concerns the target T1, Catechol O-methyltransferase (Rattus norvegicus). Description: Inhibition of Sprague-Dawley rat liver COMT.
The target is the same in data set [7]. Kind of data set: Inhibition of Sprague-Dawley rat liver COMT under aerobic condition at 5 mM preincubated up to 90 mins followed by enzyme addition at 37 degC measured after 20 mins. In a few lines: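 Inhibitor at 5.0 mM in phosphate buffer pH 7.60 was air-oxidised at 37° for various times. Aliquots then went into preincubation mixtures with purified rat liver COMT (final 64 μM) for 20 min at 37°. Residual activity was measured by the radiochemical assay with ¹⁴C-SAM and catechol substrate, with methylated products extracted into toluene–isoamyl alcohol and counted.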

Data set [8] has the same target. Description: Inhibition of Sprague-Dawley rat liver COMT under aerobic condition at 37 degC in presence of catalase.
Data set [9] shares this target. Kind of data set: Inhibition of Sprague-Dawley rat liver COMT at 16 to 64 uM preincubated > 50 mins at 37 degC. In a few lines: as §1
Data set [10] shares this target. Description: Irreversible inhibition of Sprague-Dawley rat liver COMT.
Data set [11] in a line: Half life of the compound assessed as cyclization to 6-hydroxy-2H-indol-5(3H)-one at 37 degC. It is filed as physicochemical.
Data set [12] concerns the target T1, Catechol O-methyltransferase (Rattus norvegicus). Description: Inhibition of Sprague-Dawley rat liver COMT using 0.76 mM SAM as substrate assessed as residual activity under aerobic condition at 189 uM at 37 degC after 40 mins relative to control.
Data set [13] shares this target. Kind of data set: Inhibition of Sprague-Dawley rat liver COMT using > 0.3 mM SAM as substrate at 0.19 mM at 37 degC after 40 mins.
Data set [14] has the same target. Description: Inhibition of Sprague-Dawley rat liver COMT assessed as residual activity under aerobic condition at 189 uM at 37 degC after 40 mins in presence of catalase relative to control. In a few lines:
(§2)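 Partially purified rat liver COMT (male Sprague-Dawley, calcium phosphate stage, ~50-fold) preincubated at 37° with inhibitor (189 μM), MgCl2 1.38 mM, phosphate buffer pH 7.60. Additions: sodium metabisulfite 0.15 M or catalase 250 μg. Anaerobic runs in sealed ampules under nitrogen. Residual activity vs unpreincubated controls; duplicates.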

Data set [15] has the same target. Description: Inhibition of Sprague-Dawley rat liver COMT using 10 mM DHA/0.4 mM SAH as substrate assessed as residual activity under aerobic condition at 189 uM at 37 degC after 40 mins relative to control.
For data set [16] the target is unchanged. Description: Inhibition of Sprague-Dawley rat liver COMT using 10 mM DHA/0.4 mM SAM as substrate assessed as residual activity under aerobic condition at 189 uM at 37 degC after 40 mins relative to control.
Data set [17] shares this target. Description: Inhibition of Sprague-Dawley rat liver COMT using 2.5 mM DHA as substrate assessed as residual activity under aerobic condition at 189 uM at 37 degC after 40 mins relative to control.
Data set [18] has the same target. Description: Inhibition of Sprague-Dawley rat liver COMT using 0.76 mM SAH as substrate assessed as residual activity under aerobic condition at 189 uM at 37 degC after 40 mins relative to control.
The target is the same in data set [19]. Description: Inhibition of Sprague-Dawley rat liver COMT assessed as residual activity under anaerobic condition at 189 uM at 37 degC after 40 mins relative to control. The gist of the method: as §2
Data set [20] shares this target. Kind of data set: Inhibition of Sprague-Dawley rat liver COMT assessed as residual activity under aerobic condition at 189 uM at 37 degC after 40 mins in presence of antioxidant sodium metabisulfite relative to control. The gist of the method: as §2
The target is the same in data set [21]. Description: Inhibition of Sprague-Dawley rat liver COMT using 10 mM DHA as substrate assessed as residual activity under aerobic condition at 189 uM at 37 degC after 40 mins relative to control.
Data set [22] shares this target. Description: Inhibition of Sprague-Dawley rat liver COMT assessed as residual activity under aerobic condition at 189 uM at 37 degC after 40 mins relative to control. The gist of the method:
as §2

For data set [23] the target is unchanged. Description: Inhibition of Sprague-Dawley rat liver COMT using > 0.3 mM SAH as substrate at 0.19 mM at 37 degC after 40 mins.
Data set [24] shares this target. Description: Inhibition of Sprague-Dawley rat liver COMT using 2.5 mM DHA/0.4 mM SAM as substrate assessed as residual activity under aerobic condition at 189 uM at 37 degC after 40 mins relative to control.
The target is the same in data set [25]. Kind of data set: Inhibition of Sprague-Dawley rat liver COMT at 0.25 mM preincubated for > 50 mins at 37 degC.

Active and inactive are the calls of the source. No cut-off for these calls is given here.

As for `Br.CN(C)CCC1=CC(=O)C(O)=CC1=N`, the Stability entry in [1] is recorded as “Unstable”.
In the case of `Br.NCC1(c2cc(O)c(O)cc2N)CCCC1`, the inhibition result in data set [2] and in data set [4] was “inactive” each time. Besides, the inhibition result in data set [3] is “Active”. In data set [5], the Stability result is reported as “Stable”.
For `Br.CC(N)C(C)(C)c1cc(O)c(O)cc1N` (centres undefined), the inhibition entry in data set [2] and in data set [4] was “inactive” throughout. For the same compound, in data set [6], the inhibition result was “Active”. The Stability entry in [5] is recorded as “Stable”.
As for `Br.C[N+](C)(C)CCc1cc(O)c(O)cc1N.[Br-]`, the inhibition entry in data set [2], in data set [7], in [9] and in data set [4] was “inactive” each time. Further, the inhibition entry in data set [8] and in data set [10] was “Active” throughout. In addition, the Stability entry in [5] is reported as “Stable”.
Usually half-life stands for how long it takes for the measured level to halve. Turning to `N=C1C=C(O)C(=O)C=C1CCN`, the half-life in data set [11] is 30 s.
In the case of `Br.Br.CN(C)CCc1cc(O)c(O)cc1N`, the inhibition entry in data set [2] and in [4] was “inactive” throughout. The inhibition entry in data set [8] and in data set [10] was “Active” each time. Further, the Stability result in data set [5] is “Stable”.
In the case of `NCCc1cc(O)c(O)cc1N`, the Activity in data set [12] turned out to be 26%; in data set [14], 1%; in data set [15], 94%; in data set [16], 85%; in data set [17] it was 10%; in data set [18], 52%. For the same compound, the Activity is 103% in [19]; 77% in data set [20]; 17% in data set [21]; 2% in [22]; 63% in data set [24]. Moreover, the inhibition result in data set [13], in [10], in data set [23] and in data set [25] was “Active” throughout. Also, in [5], the Stability entry was “Stable”.
For `C[N+](C)(C)CCC1=CC(=O)C(O)=CC1=N.[Br-]`, the Stability entry in data set [1] was “Unstable”.
